Bioassay records (PubChem BioAssay)
KCNK9 block – blocks the human KCNK9 two-pore domain potassium channel. Q9NPC2. HEK293 KCNK9, FluxOR thallium flux fluorescence; active compounds read low. B-score at 10 µM. 1.2% of 310,000 active. AID 488922;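 active means ratio B-score over 3 SD below the library mean, with starting fluorescence within 5 SD of its mean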;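 further: negative B-score means less thallium flux so channel inhibition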
KCNQ1 act – human KCNQ1 channel potentiation or activation. P51787. CHO-K1 KCNQ1, thallium flux FluxOR fluorescence; active compounds read high. B-score at 10 µM. 0.35% of 310,000 active. AID 2648;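 active means fluorescence ratio B-score, a plate-corrected score, at least three library SD, with initial intensity B-score within 5 SD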
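Test system: CHO-K1 cells stably expressing KCNQ1 / Medium: assay buffer / Also added: depolarizing K+/Tl+ stimulus, K2SO4 and Tl2SO4 each 12.5 mM in 5x stock / Incubation: 90 min dye loading and 20 min compound exposure, both at room temperature / Signal: thallium influx via FluxOR fluorescence, kinetic imaging / Evaluation: B score of baseline-normalized fluorescence ratio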
KCNK3 inh – human KCNK3 channel inhibition, primary screen; O14649; CHO-KCNK3 thallium flux, FluxOR fluorescence; active compounds read low; B-score at 10 µM; 0.84% of 340,000 active; AID 602410;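 active means B-score under library mean minus 4 SD, starting fluorescence ratio at most library mean plus 5 SD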;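 further: more negative B-score means stronger inhibition of thallium flux through KCNK3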
hERG rescue – compounds protecting human hERG from proarrhythmic drug block. CHO-hERG, FluxOR thallium flux, dofetilide IC70 present. activation (rescue from dofetilide block), less the hit threshold, % at 10 µM. 0.51% of 310,000 active;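 active means activation above the mean of controls blocked by dofetilide plus 5 SD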;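 further: thallium influx through hERG after potassium depolarization seen as dye fluorescence rise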
KCNQ1 inh – inhibitors of human KCNQ1 potassium channel; CHO-K1 KCNQ1, FluxOR thallium flux fluorescence; active compounds read high; B-score at 10 µM; AID 2642; P51787; 1.3% of 310,000 active;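 active means compounds whose thallium flux B-score, printed positive for inhibition, exceeds three library SD while starting fluorescence stays within three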;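 further: channel opened by potassium depolarization with thallium stimulus after 20 min compound exposure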
Kir21 inh – inhibitors of mouse Kir2.1 inward-rectifier potassium channel. P35561. HEK293-Kir2.1, FluxOR thallium flux fluorescence; active compounds read low. B-score at 10 µM. 0.85% of 310,000 active;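 active means fluorescence ratio B-score at or below minus 3 SD of library scores, with starting-brightness B-score within 2 SD, cut at about -4.2 in these data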;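 further: channel flux triggered by added potassium and thallium sulfate stimulus; B-score of peak minus minimum fluorescence over baseline after thallium stimulus; more negative B-score means stronger Kir2.1 block with less thallium influx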
KCNQ1 block val – reconfirmed blocker of the human KCNQ1 potassium channel; shares compounds with KCNQ1 inh; KCNQ1 cell line, FluxOR thallium flux fluorescence; 93% of 1,600 active; inhibition, % at 10 µM; AID 588353;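 active means primary screen active, with duplicate mean exceeding buffer control mean plus 3 SD of buffer wells, cut at about 28% in these data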;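 further: 0% = buffer control ratio and 100% = XE991 inhibitor control ratio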
CHO KCNQ1 ctr – counter-screen for KCNQ1 inhibitors: effect in parental CHO cells; shares compounds with KCNQ1 inh; parental CHO-K1, FluxOR thallium flux fluorescence ratio; active compounds read low; zero means no signal rise above baseline; fluorescence ratio (Tl flux) at 10 µM; 21% of 1,600 active;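 active means mean of duplicate thallium-flux fluorescence ratios in parental host cells more than 5 SD below the buffer control mean, cut at about 0.38 in these data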;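 further: ratio is peak minus minimum fluorescence divided by baseline fluorescence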
KCNQ1 ephys val – human KCNQ1 inhibition validated by electrophysiology. calls only at 10 µM. shares compounds with KCNQ1 inh. 20% of 490 active. AID 624120. KCNQ1-CHO cells, automated patch clamp current;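 active means KCNQ1 current drop exceeding 3 SD of negative control wells, seen in both duplicate runs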;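 further: steady state current during a 2 s step from -80 to +40 mV; negative values mean current inhibition and positive values mean potentiation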
KCNQ2 spec – selectivity of KCNQ1 inhibitors: inhibition of rat KCNQ2 channel; shares compounds with KCNQ1 inh; KCNQ2 cells, FluxOR thallium flux fluorescence; inhibition, % at 10 µM; 71% of 1,600 active; AID 651746;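 active means mean percent inhibition of the KCNQ2 thallium signal more than 5 SD above the buffer-only control wells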;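 further: KCNQ2 expressed in CHO cells; 0% = buffer control wells and 100% = XE-991 inhibitor control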
KCNQ1 KCNE1 spec – human KCNQ1/KCNE1 inhibition in KCNQ1 specificity screen; shares compounds with KCNQ1 inh; KCNQ1/KCNE1 cells, FluxOR thallium flux fluorescence; inhibition, % at 10 µM; 77% of 1,600 active;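 active means mean percent inhibition of duplicate wells above the buffer-only control mean plus 3 SD of those controls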;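 further: 0% = buffer only wells and 100% = XE-991 inhibitor control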
Active calls of the source: *; i = inactive; x = no result given; + = active, no number. Rows were chosen to be rich in hits. Some 3.7% of all compounds tested hit in one or more screens of this group.

SMILES	KCNK9 block	KCNQ1 act	KCNK3 inh	hERG rescue	KCNQ1 inh	Kir21 inh	KCNQ1 block val	CHO KCNQ1 ctr	KCNQ2 spec	KCNQ1 KCNE1 spec	others
CC(C)(C)C(=O)Cn1c(=N)n(Cc2ccccc2)c2ccccc21	i	i	i	-16	7*	-0.19	86*	0.39	114%*	90%*
O=C(CCN1CCc2ccccc2C1)c1ccc2c(c1)OCCO2	i	i	i	-24	7*	0.02	44*	0.38*	70%*	83%*
Oc1ccc(-c2nc3ccccc3nc2-c2ccccc2)cc1	i	i	i	-13	7*	0.64	84*	0.38*	71%*	110%*
CCOC(=O)c1c(NC(=O)Cn2nnc3ccccc32)sc2c1CCC(C)C2 (stereo unspecified)	i	i	i	-5	i	-1.3	x	x	x	x
Cn1cc(CNCc2ccc(OC(F)(F)F)cc2)c(-c2ccc3c(c2)OCCO3)n1	i	i	i	-20	10*	0.14	124*	0.49	112%*	60%*	KCNQ1 ephys val=i
Cc1[nH]c2c(ccc3cccnc32)c1C	i	i	i	-9	i	-0.29	x	x	x	x
Cc1ccc(S(=O)(=O)N(C)c2ccc(OC(C)C(=O)N3CCCC3)cc2)cc1C (stereo unspecified)	i	i	i	-11	i	-0.34	x	x	x	x
CCCCCCCCOC(=O)c1nc(Cl)c(Cl)c(N)c1Cl	i	i	i	-9	7*	-2.4	101*	0.46	65%*	126%*	KCNQ1 ephys val=i
CCC(C)(C)n1nnnc1C(c1ccc(O)cc1)N1CCc2ccccc2C1 (stereo unspecified)	i	i	i	-14	i	-0.58	x	x	x	x
O=C(CSc1nnc(CNC(=O)c2cccs2)o1)Nc1ccc(Br)cc1	i	i	i	-5	i	-0.13	x	x	x	x
C=CCn1c(SCc2c(C)noc2C)nc2sc3c(c2c1=O)CCCC3	i	i	i	-10	7*	0.44	80*	0.39	90%*	146%*
CCOC(=O)Nc1ccc(C(=O)Oc2ccccc2)c(O)c1	i	i	i	-6	i	0.09	x	x	x	x
OC(CSc1ccccc1Cl)CN1CCN(c2ccc(F)cc2)CC1 (stereo unspecified)	i	i	i	-17	i	-1.5	x	x	x	x
Cc1ccccc1CSc1ccc(-c2ccc3c(c2)OCO3)nn1	i	i	i	-8	7*	-0.46	132*	0.36*	106%*	156%*
Cc1ccc(-n2c(-c3ccc(Br)cc3)c[n+]3c2CCc2ccc4cccnc4c2-3)cc1	i	i	-11*	-43	19*	-14*	136*	0.32*	120%*	184%*
Cc1[nH]n(-c2ccccc2)c(=O)c1N=Nc1c(O)cc(S(=O)(=O)N(C)C)c2ccccc12	i	i	i	-24	10*	-0.42	124*	0.47	72%*	i	KCNQ1 ephys val=i
O=C(O)Cc1ccc(O)c(O)c1	i	i	i	-4	i	0.76	x	x	x	x
COc1ccccc1NC(=O)O/N=C(\N)c1ccccc1	i	i	i	-14	i	-0.66	x	x	x	x
O=C(/C=C/c1ccco1)N(Cc1cccc(F)c1)C1CCS(=O)(=O)C1 (stereo unspecified)	i	i	i	-9	i	-0.05	x	x	x	x
CCOC(=O)N1CCC2CC1c1cc(-c3cccc(OC)c3)ccc12 (stereo unspecified)	x	x	i	x	x	x	x	x	x	x
CC(Oc1cccnc1[N+](=O)[O-])C(=O)Nc1cccc(Cl)c1 (stereo unspecified)	x	x	i	x	x	x	x	x	x	x
O=C(Oc1ccc(-c2ccccc2)cc1)c1ccco1	x	x	i	x	x	x	x	x	x	x
Cc1ccc(-c2nc3ncccc3o2)cc1NC(=O)c1cc2ccccc2o1	i	i	i	-5	i	1.7	x	x	x	x
O=C(Nc1cccc(F)c1)OC(CN1CCCCC1)C(F)(F)F (stereo unspecified)	i	i	i	-10	7*	-0.63	80*	0.48	81%*	106%*
CN1CCN(C(=S)NC(=O)c2cccc([N+](=O)[O-])c2)CC1	i	i	i	-4	i	-0.69	x	x	x	x
SMILES	KCNK9 block	KCNQ1 act	KCNK3 inh	hERG rescue	KCNQ1 inh	Kir21 inh	KCNQ1 block val	CHO KCNQ1 ctr	KCNQ2 spec	KCNQ1 KCNE1 spec	others
O=S(=O)(c1ccccc1)c1nc(Nc2cccc(O)c2)sc1Cl	i	i	i	-34	7*	-5.5*	94*	0.38	78%*	44%*	KCNQ1 ephys val=i
Cc1sc(NC(=O)c2cc(-c3ccccc3)nc3ccccc23)c(C(N)=O)c1C	i	i	i	-6	6*	-3.1	97*	0.46	100%*	140%*	KCNQ1 ephys val=i
Cc1ccc(C)c(S(=O)(=O)NCC(c2ccc3c(c2)OCO3)N2CCOCC2)c1 (stereo unspecified)	i	i	i	-9	i	1.4	x	x	x	x
CC(C)Cc1nnc(NC(=O)c2cc(-c3ccccc3)nc3ccccc23)s1	i	i	i	-30	6*	0.48	121*	0.51	80%*	143%*
COc1ccc(N2CCN(S(=O)(=O)c3ccc4c(c3)OCCO4)CC2)cc1	i	i	i	-11	i	-0.8	x	x	x	x
COc1ccc(-c2nc3ccccc3nc2-c2ccc(OC)cc2)cc1	i	i	i	-9	10*	0.33	88*	0.34*	96%*	115%*
Cc1ccc(S(=O)(=O)c2ccc(Oc3cccc(C)c3)cc2)cc1	i	i	i	-16	8*	0.41	112*	0.41	108%*	114%*	KCNQ1 ephys val=i
CC(=O)c1c(N2CCOCC2)nc2ccc(Br)cc2c1-c1ccccc1	i	i	i	-15	10*	0.28	100*	0.42	119%*	101%*	KCNQ1 ephys val=i
O=C(COc1ccccc1)NC(=S)Nc1cccc2cc(O)ccc12	i	i	i	-12	i	0.02	x	x	x	x
CC(=O)[C@@]1(O)CC[C@H]2[C@@H]3CCC4=CC(=O)CC[C@]4(C)[C@H]3CC[C@@]21C	i	i	i	-3	i	0.46	x	x	x	x
